# Source: PubChem BioAssay (several laboratories)
# A selection: hits, their analogues and other compounds. The true share with any hit is near 2.1%.
# A3G deaminase – APOBEC3G (human) deaminase inhibition. recombinant A3G, ssDNA deamination FAM/TAMRA fluorescence. inhibition, % at 20 µM. 0.28% of 330,000 active. AID 493012;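 active means inhibition of at least 40% at 20 µM, with no more than 30% in the related APOBEC3A deaminase screen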;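 further: plate controls were DMSO wells with A3G for no effect and wells lacking A3G enzyme for full effect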
# Target sequence (Q9HC16 whole entry, looked up): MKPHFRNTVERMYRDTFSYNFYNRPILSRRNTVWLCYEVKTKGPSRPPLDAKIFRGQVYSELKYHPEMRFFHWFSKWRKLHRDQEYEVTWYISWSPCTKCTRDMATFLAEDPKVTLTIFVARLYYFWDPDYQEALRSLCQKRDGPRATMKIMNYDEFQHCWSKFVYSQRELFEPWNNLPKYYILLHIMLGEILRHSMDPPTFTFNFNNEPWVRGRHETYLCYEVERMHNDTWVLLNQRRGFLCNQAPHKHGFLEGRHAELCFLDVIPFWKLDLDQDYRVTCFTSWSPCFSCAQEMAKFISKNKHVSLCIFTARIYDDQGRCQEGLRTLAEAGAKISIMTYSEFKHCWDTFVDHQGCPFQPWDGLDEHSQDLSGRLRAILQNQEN
# APOBEC3A inh – human APOBEC3A DNA deaminase inhibition | P31941 | recombinant A3A, FAM/TAMRA ssDNA deamination fluorescence | inhibition, % at 20 µM | 0.41% of 330,000 active | AID 493011;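 active means at least 40% inhibition at 20 µM here, with at most 30% in a related deaminase screen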;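 further: plate controls were A3A with DMSO for no effect and wells lacking A3A enzyme for full effect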
# Target sequence (P31941 whole entry, looked up): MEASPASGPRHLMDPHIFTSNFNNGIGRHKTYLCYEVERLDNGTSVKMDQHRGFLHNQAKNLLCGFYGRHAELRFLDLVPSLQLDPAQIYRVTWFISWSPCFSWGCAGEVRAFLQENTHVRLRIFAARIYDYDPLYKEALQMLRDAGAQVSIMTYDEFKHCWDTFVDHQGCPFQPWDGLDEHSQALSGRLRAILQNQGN
# ARFGAP1 inhibitor – rat ARFGAP1 inhibition. Q62848. inhibition, % at 16.5 µM. 0.26% of 360,000 active. Arfgap1-stimulated ARF1 GTP hydrolysis, GDP FP detection. AID 651572;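 active means inhibition above a per-plate limit, mean inhibition of low control wells plus 3 SD, cut at about 25% in these data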;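 further: 0% = DMSO wells with enzyme and 100% = wells lacking Arfgap1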
#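 Assay system: purified rat His6-Arfgap1 residues 1-136 (GAP domain); Reagent: human Δ17 ARF1 bound to GTP; Dosing: 16.5 µM single point, 1.26% DMSO; Times: GTP hydrolysis reaction 2 h at 25 °C; Signal: FP, GDP Alexa 633 tracer displaced from anti-GDP antibody, 620/688 nm; Measure: % inhibition from polarization.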
# SUMO Mot1 rescue – inhibitors of SUMOylation pathway: yeast Mot1-301 growth rescue; AID 2716; 1% of 320,000 active; S. cerevisiae Mot1-301 growth rescue, ATP luminescence, 38.5C; percent above DMSO median, 100 means doubled; growth rescue, % at 18.8 µM;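 active means every valid replicate shows activation above 250% relative to neutral control wells; inactive means the rest, any valid replicate at or below 250%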;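 further: OY570 slx delta 5 strain wells were the positive control but not used for scaling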
# C2C12 statin – suppression of simvastatin myotoxicity | C2C12 myotubes + simvastatin, ATP luminescence, 48 h; scaled: DMSO 0, geranylgeraniol control 100 | rescue of ATP level, % at 7.49 µM | 0.78% of 330,000 active;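 active means mean ATP rescue above about 67%, or every replicate alone reaching that limit, limit read from the data, passing the limit was not always enough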;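 further: myotubes were challenged with 10 µM simvastatin during compound exposure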
# ASAP1 inh – ASAP1 ArfGAP inhibition; Q9ULH1; 0.19% of 360,000 active; inhibition, % at 16.5 µM; ASAP1-stimulated ARF1 GTP hydrolysis, GDP FP detection; in the data active means inhibition above about 25%;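 further: 0% = vehicle with enzyme and substrate and 100% = no enzyme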
# Yeast Mot1 SUMO – inhibits SUMO pathway, affecting Mot1-301 yeast growth; 2,300 tested, under 10 active; growth activity, percent, % at 42 µM; shares compounds with SUMO Mot1 rescue; AID 493004; S. cerevisiae Mot1-301 galactose growth, ATP luminescence, 24 h; -100 = growth of slx-deleted rescue strain;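 active means Signal drops as the depositor expects, and the fitted half-maximal dose is no more than ten times the top valid tested dose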;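 further: more negative values mean stronger growth rescue toward the control strain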
# The depositor's hits bear a star; . = no result given; + = active, no number; [ ] = remark or other dose.
SMILES,A3G deaminase,APOBEC3A inh,ARFGAP1 inhibitor,SUMO Mot1 rescue,C2C12 statin,ASAP1 inh,Yeast Mot1 SUMO
COc1ccc(-c2nc3ccccc3s2)cc1,.,.,2,.,.,3,.
Cc1noc(C)c1NC(=O)Nc1ccc2c(c1)C(=O)N(C)[C@@H]1CC[C@H](CC(=O)N(C)C)O[C@H]1CO2,.,.,.,.,8,.,.
O=C(NCc1ccco1)c1ccc(Br)c(S(=O)(=O)N2CCCCC2)c1,-3,-2,0,584*,-11,9,2
CCC(=O)N1C[C@@H]2[C@H](c3ccccc31)[C@@H](CO)N2C(=O)Nc1ccccc1,.,.,.,.,-10,.,.
CNC[C@@H]1Oc2c(NC(=O)NC(C)C)cccc2C(=O)N([C@@H](C)CO)C[C@@H]1C,.,.,.,.,4,.,.
Cc1cnc(NC(=O)CSc2nc3ccccc3s2)s1,-4,-2,-7,395*,39,-2,-1
Nc1nc(CSc2nc3ccccc3s2)nc(N2CCCCC2)n1,-3,2,2,.,8,-4,.
Cc1n[nH]c(=O)c2c(NC(=O)COC(=O)Cc3c(F)cccc3Cl)oc(C)c12,-3,-1,-7,-5,.,-10,.
Cn1c(SCC(=O)N/N=C/c2ccc([N+](=O)[O-])s2)nnc1-c1ccc(Cl)cc1,2,5,7,958*,.,-4,0
O=C(O)CSc1ncnc2sc(-c3ccccc3)cc12,-7,-1,-12,525*,.,4,0
Cc1ccc(S(=O)(=O)N2CCCCC2)cc1NC(=O)CCCOc1ccccc1,-1,14,10,.,8,2,.
CO[C@@H]1CN(C)C(=O)c2ccc(NC(=O)C3CCOCC3)cc2OC[C@H](C)N(C(C)=O)C[C@@H]1C,.,.,.,.,-27,.,.
O=C(NCc1ccccc1)C(c1ccc(-c2ccccc2)cc1)n1c(=O)c(-c2cc3ccccc3[nH]2)nc2ccccc21 (stereo not given),.,.,5,.,.,6,.
CCC(=O)Nc1ccc2c(c1)OC[C@@H](C)N(C(=O)CC)C[C@H](C)[C@@H](OC)CN(C)C2=O,.,.,.,.,8,.,.
CCOC(=O)c1c(/N=C/C2C(=O)CCCC2=O)sc2c1CCCC2,-9,-4,14,467*,.,-6,0
C[C@H]1CN([C@@H](C)CO)C(=O)c2cc(NS(=O)(=O)c3cn(C)cn3)ccc2O[C@H]1CN(C)S(C)(=O)=O,.,.,.,.,47,.,.
COc1ccc(CN(CC(=O)NCC2CCCO2)C(=O)CCC(=O)Nc2cc(C)on2)cc1 (stereo not given),1,35,-6,392*,.,-5,1
COc1ccc(CCNC(=O)c2cc(-c3ccco3)on2)cc1OC,-3,4,17,566*,.,-1,-1
COc1ccc(NS(=O)(=O)c2cccc(C(=O)NCCCn3ccnc3)c2)cc1,-4,-1,11,452*,-7,-4,0
COc1ccc(NS(=O)(=O)c2ccc(OCC(=O)N3CCOCC3)cc2)cc1Cl,-5,-5,2,+,.,-6,1
N#C/C(=C\c1c(N(Cc2ccccc2)Cc2ccccc2)nc2ccccn2c1=O)C(N)=O,-3,-3,-8,.,.,-5,0
CCn1c(-c2ccccc2)c(C(=O)CC#N)c2ccccc21,-6,-1,-4,373*,-2,0,0
COc1ccccc1Cc1c(-c2ccc(F)cc2)nc2ccc(Cl)cn12,.,.,4,.,-1,12,.
Cc1noc(C)c1S(=O)(=O)Nc1ccc2c(c1)CC(=O)N([C@@H](C)CO)C[C@H](C)[C@H](CN(C)Cc1ccc(Cl)c(Cl)c1)O2,.,.,.,.,35,.,.
CCN(CC)CC(=O)NC12CC3CC(CC(C3)C1)C2,-2,-1,3,20,.,3,.
SMILES,A3G deaminase,APOBEC3A inh,ARFGAP1 inhibitor,SUMO Mot1 rescue,C2C12 statin,ASAP1 inh,Yeast Mot1 SUMO
Fc1ccc(-c2cc(C(F)(F)F)nc(NCc3cccs3)n2)cc1,-4,-6,17,458*,12,-6,1
O=C1CCC(=O)N1c1ccc(-c2nc3sc4c(c3c(=O)o2)CCC4)cc1,-5,2,-1,-3,.,2,.
COc1ccccc1NC(=S)N(Cc1ccco1)Cc1cc2cccc(C)c2[nH]c1=O,1,1,3,387*,.,10,0
CCC(=O)N(C)C[C@@H]1Oc2ncc(-c3ccc(F)cc3)cc2C(=O)N([C@H](C)CO)C[C@@H]1C,.,.,.,.,5,.,.
CO[C@H]1CN(C)C(=O)c2ccc(NS(=O)(=O)c3ccccc3C)cc2OC[C@H](C)N(C)C[C@H]1C,.,.,.,.,-25,.,.
CCSc1nc(N)nc2c1ncn2C1OC(CO)C(O)C1O (stereo not given),.,.,-15,.,-9,-6,.
Cc1cc(C(=O)COc2cccc3cccnc23)c(C)n1C,-3,9,-3,598*,0,-2,0
S=C1NC2(CCCCCC2)N=C1c1ccccc1,-5,-1,4,48,-6,5,.
O=C(N[C@H]1CC[C@H](CCNS(=O)(=O)c2ccccc2)O[C@@H]1CO)c1cnccn1,.,.,.,.,3,.,.
CCOC(=O)CS(=O)(=O)c1ccccc1,-3,-1,-1,.,62,-6,.
C[C@H]1CCCCO[C@@H](CN(C)Cc2ccncc2)[C@@H](C)CN([C@@H](C)CO)C(=O)c2cc(NC(=O)c3ccccc3)ccc2O1,.,.,.,.,-10,.,.
COc1ccccc1CC1(C)C(=O)Nc2ccc(S(=O)(=O)NC3CCCCC3)cc21 (stereo not given),.,.,-2,.,3,11,.
O=C(COc1cccc2cccnc12)N/N=C/c1ccccc1O,1,4,-8,704,.,4,.
C/C(CC(=O)Nc1cccnc1)=N\NC(=O)C(C)Oc1ccc(Cl)cc1Cl (stereo not given),-8,-5,2,671*,.,2,0
COc1ccc(CN2C[C@H](O)COC[C@H]3O[C@H](CC(=O)NCc4ccncn4)CC[C@@H]32)cc1,.,.,.,.,-5,.,.
C[C@H]1CN([C@@H](C)CO)C(=O)c2cccc(NS(=O)(=O)c3cccs3)c2O[C@H]1CN(C)CC1CC1,.,.,.,.,-7,.,.
COc1ccc(NC(=O)c2ccc(-n3cncn3)c([N+](=O)[O-])c2)cc1,-3,-3,-7,901*,0,-6,-1[21 µM]
COc1ccc(S(=O)(=O)Nc2ccc3c(c2)C(=O)N([C@@H](C)CO)C[C@H](C)[C@H](CN(C)Cc2ccc(Cl)c(Cl)c2)OCCCC[C@@H](C)O3)cc1,.,.,.,.,24,.,.
O=C1CCCC2=C1C(c1ccncc1)c1c(nc(SCc3ccccc3Cl)[nH]c1=O)N2 (stereo not given),-3,-4,3,682*,-21,1,0
Cc1cccc(OCCC(=O)Nc2ccc(F)c(F)c2)c1,-2,-3,16,380*,9,6,0
